Results published in ChEMBL document CHEMBL5150073, “Photocaged DNA-Binding Photosensitizer Enables Photocontrol of Nuclear Entry for Dual-Targeted Photodynamic Therapy” (J Med Chem, 2022).
The source made the active and inactive calls. The rule behind the calls is not given here.

What was measured:
Calf thymus DNA [1] = assay: Binding affinity to calf thymus DNA assessed as reduction in absorbance spectra at 20 uM by fluorescence based analysis; assay type: nucleic-acid assay; conditions: Bos taurus
Calf thymus DNA [2] = assay: Binding affinity to calf thymus DNA assessed as red shift in absorbance spectra at 20 uM by fluorescence based analysis; assay type: nucleic-acid assay; conditions: Bos taurus
[3] = Drug localization in cytosol of human MCF7 cells assessed as increase in bright green fluorescence of wintergreen excitation at 2 uM incubated for 1 hr in dark by EGFP filter based analysis; assay type: ADME, subcellular
MCF7 [4] = assay: Photorelease activity in human MCF7 cells assessed as 3-bromo-2-(4-carbamimidoylphenyl)-1H-indole-6-carboxamidine release by measuring bright cyan fluorescence in nucleus at 3 uM incubated for 1 hr followed by illumination with 1.6 J/cm^2 for 10 mins by DAPI filter based analysis; assay type: ADME, cell-based; conditions: mcf7, 1.167 h, time 70 min
Summary of the method: (§1)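 MCF7 cells given compound (3 μM) for 1 h, washed once with PBS, imaged. DAPI filter set (ex 350–405, em 415–470 nm) used for Br-DAPI cyan signal; EGFP filter set (ex 450–495, em 500–550 nm) used for WinterGreen green signal. Cells imaged dark, then after 480 nm illumination (10 min, 1.6 J cm⁻²).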

MCF7 [5] = assay: Photorelease activity in human MCF7 cells assessed as wintergreen release by measuring bright green fluorescence in nucleus at 3 uM incubated for 1 hr followed by illumination with 1.6 J/cm^2 for 10 mins by EGFP filter based analysis; assay type: ADME, cell-based; conditions: mcf7, 1.167 h, time 70 min; summary of the method: as §1
[6] = Aqueous stability of the compound in PBS at pH 7.4 assessed as hydrolysis of carbamate to release 3-bromo-2-(4-carbamimidoylphenyl)-1H-indole-6-carboxamidine at 0.8 uM incubated for 3 hrs by fluorescence based analysis; assay type: physicochemical; conditions: buffer, pH 7.4, 3 h
[7] = Induction of ROS production in PBS at pH 7.4 at 1 uM irradiated with 480 nm 2.3 J/cm^2 light for 15 mins with 2-photon irradiation by DCFH2-DA probe based analysis; assay type: functional
DNA = assay: Induction of DNA (unknown origin) damage in PBS at pH 7.4 assessed as double strand breaks by measuring elimination of intact DNA at 10 uM irradiated with 480 nm 2.3 J/cm^2 light for 15 mins with 8 J/cm^2 UV irradiation for 5 mins by ethidium bromide staining based agarose gel electrophoresis; assay type: nucleic-acid assay; conditions: time 20.0 min
Summary of the method: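 Plasmid dsDNA (70 ng pCMV-PARP1-3xFlag-WT, 7146 bp) in PBS pH 7.4 with compound at 10 μM. Illumination: 480 nm for 15 min (2.3 J cm⁻²), then UV 365 nm lamp for 5 min (8.0 J cm⁻²). Samples denatured, run on 1% agarose gel with ethidium bromide. n = 2.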

MCF7 [8] = assay: Induction of DNA damage in human MCF7 cells assessed as double strand breaks by measuring pink foci formation in nucleus at 3 uM incubated for 2 hrs followed by irradiation with 480 nm 2.3 J/cm^2 light for 15 mins with 8 J/cm^2 UV irradiation for 5 mins by gammaH2A.X antibody/Alexa 488/DAPI staining based fluorescence analysis; assay type: functional, cell-based
Summary of the method: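 MCF7 cells treated with compound at 3 μM, then illuminated with 480 nm (15 min, 2.3 J cm⁻²) plus UV (5 min, 8.0 J cm⁻²), or with UV alone. Left 2 h, fixed, stained with Alexa 488-tagged γH2AX antibody and DAPI counterstain. Nuclear foci imaged.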

MCF7 [9] = assay: Photocytotoxicity against human MCF7 cells assessed as reduction in cell viability incubated for 1 hr followed by washout and irradiation with 480 nm 2.3 J/cm^2 light for 15 mins with 8 J/cm^2 UV irradiation for 5 mins and measured after 24 hrs by MTT assay; assay type: functional; conditions: MCF7, light or radiation study
Summary of the method: (§2)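 Cells (MCF7, A549, HeLa) incubated 1 h with compound (BB probes 0–32 μM, Br-DAPI 0–64 μM) and washed once. Light arms: 480 nm (15 min, 2.3 J cm⁻²) with or without UV (5 min, 8.0 J cm⁻²), or UV only; dark controls unilluminated. Cells kept overnight in growth medium, then MTT read 24 h post-treatment. CC50 taken relative to untreated cells. n = 3.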

[10] = Selectivity index, ratio of CC50 for photocytotoxicity against human MCF7 cells irradiated with 480 nm 2.3 J/cm^2 light to CC50 for photocytotoxicity against human MCF7 cells irradiated with 480 nm 2.3 J/cm^2 light and 8 J/cm^2 UV irradiation; assay type: functional; summary of the method: as §2
[11] = Selectivity index, ratio of CC50 for photocytotoxicity against human HeLa cells irradiated with 480 nm 2.3 J/cm^2 light to CC50 for photocytotoxicity against human HeLa cells irradiated with 480 nm 2.3 J/cm^2 light and 8 J/cm^2 UV irradiation; assay type: functional; summary of the method: as §2
MCF7 [12] = assay: Photocytotoxicity against human MCF7 cells assessed as cell death by measuring increase in green fluorescence incubated for 1 hr followed by washout and irradiated with 480 nm 2.3 J/cm^2 light for 15 mins with 48 J 780 nm 2P laser light for 30 seconds and further incubated for 2 hrs by cell viability imaging kit based assay; assay type: functional; conditions: dose 0-8 µM, DDE = dose-dependent effect
Summary of the method: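 MCF7 cells given compound at 4 μM. Illuminated with 480 nm light (15 min, 2.3 J cm⁻²) plus 780 nm two-photon laser (30 s, 48 J). Stained 2 h later with a live/dead imaging kit: green dead-cell stain (EGFP filter), blue total-cell stain (DAPI filter). n = 3.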

[13] = Drug uptake in human MCF7 cells cultured as […] spheroids assessed as increase in green fluorescence in nuclear background at 10 uM incubated overnight under dark condition by DAPI filter based fluorescence analysis; assay type: ADME, cell-based; conditions: mcf7, 10 µM
MCF7 [14] = assay: (§3) Photocytotoxicity against human MCF7 cells cultured as […] spheroids assessed as cell death by measuring increase in green fluorescence at 10 uM incubated for 1 hr followed by washout and irradiation with 480 nm 2.3 J/cm^2 light for 15 mins with 8 J/cm^2 UV irradiation for 5 mins and incubated overnight by cell viability imaging kit based assay; assay type: functional
Summary of the method: (§4)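 MCF7 spheroids (~300 μm) grown in ultralow-attachment plates. Compound added to medium at 10 μM final for 1 h, then illuminated: 480 nm (15 min, 2.3 J cm⁻²), 480 nm plus UV (5 min, 8.0 J cm⁻²), or UV only. After overnight incubation, stained with a live/dead imaging kit; dead-cell green mean intensity and spheroid diameter assessed.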

MCF7 [15] = assay: as §3, with “tumor spheroid shrinkage” for “cell death by measuring increase in green fluorescence”; assay type: functional; summary of the method: as §4
Calf thymus DNA [16] = assay: Binding affinity to calf thymus DNA assessed as fold change in fluorescence quenching of 3-bromo-2-(4-carbamimidoylphenyl)-1H-indole-6-carboxamidine; assay type: nucleic-acid assay; conditions: Bos taurus
[17] = Photorelease ability in PBS at pH 7.4 assessed as 3-bromo-2-(4-carbamimidoylphenyl)-1H-indole-6-carboxamidine release by measuring change in emission spectra at 1 uM incubated in presence of CT-DNA and irradiated with 3.1 J/cm^2 mercury lamp light for 20 mins; assay type: functional
[18] = Photorelease activity in PBS at pH 7.4 assessed as wintergreen release at 50 uM in presence of CT-DNA illuminated with 3.1 J/cm^2 480 nm illumination for 20 mins by RP-HPLC analysis; assay type: functional
Summary of the method: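 Samples at 50 μM in PBS pH 7.4 were either kept 3 h at 37 °C in the dark or illuminated 20 min at 480 nm (450–495 nm filter, 3.1 J cm⁻²). Analysed by RP-HPLC on a C18 analytical column with absorbance at 345 nm; retention times recorded. n = 2 independent samples.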

## CC1=CC(C)=[N+]2C1=C(COC(=O)/N=C(\N)c1ccc3c(Br)c(-c4ccc(C(=N)N)cc4)[nH]c3c1)c1c(C)cc(C)n1[B-]2(C)C
Calf thymus DNA [1]
  Activity: Active
Calf thymus DNA [2]
  Activity: Active
[3]
  Drug uptake: Active
MCF7 [4]
  Drug metabolism: Metabolite_Detected
MCF7 [5]
  Drug metabolism: Metabolite_Notdetected
[6]
  Stability: Stable
[7]
  Activity: Active
DNA
  Activity: Active
MCF7 [8]
  Activity: Active
MCF7 [9]
  CC50: 470 nM
[10]
  Ratio: 8.5
[11]
  Ratio: 2.2
MCF7 [12]
  Activity: Dde
[13]
  Drug uptake: Active
MCF7 [14]
  Activity: Active
MCF7 [15]
  Activity: Active
Calf thymus DNA [16]
  fold change (FC): 4
[17]
  Drug metabolism: Metabolite detected
[18]
  Drug metabolism: Metabolite not detected
